Shown are actives, neighbours in structure and some others; about 5.9% of the full set was active somewhere.
Pf Dd2 inh = blocks growth of Plasmodium falciparum Dd2 parasites | P. falciparum Dd2 growth, SYBR Green, 72 h; stronger effect = lower value | activity change, % at 10 µM | 94,000 tested, 2.3% active; in the data active = activity change below about -80%; inconclusive = no clear call, values can overlap the other calls
T cruzi growth-1 = blocks T. cruzi growth in NIH3T3 culture; T. cruzi beta-gal in NIH3T3, GalScreen luminescence, 90 h; inhibition, % at 8.34 µM; 77,000 tested, 5.9% active;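 active = mean inhibition above about 93%, with at least 55% of replicates each passing it, limit read from the data, passing the limit was not always enough; inconclusive = only one of those two conditions holds; inactive = neither condition holds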
GASC1 inh = KDM4C (human) demethylase inhibition | Q9H3R0 | GST-KDM4C 2-372, H3K9me3 peptide, LANCE TR-FRET | inhibition, % at 12.5 µM | 96,000 tested, 0.15% active;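 active = mean replicate inhibition above about 25%, with at least 55% of replicates also reaching it, limit read from the data, passing the limit was not always enough; inconclusive = only one of those two conditions met; inactive = neither condition met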
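Material: N-terminal GST-fused human GASC-1 (KDM4C) fragment, residues 2-372. Input: 10 nM enzyme. Incubation: enzyme reaction 30 min, then detection 60 min, both room temperature. Doses: one test concentration per compound. Read-out basis: inhibition from TR-FRET ratio decrease. Detection: LANCE TR-FRET, excitation 340 nm, emissions 618 and 671 nm.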
IDH1 R132H inh = inhibitors of human IDH1 R132H | O75874 | IDH1 R132H reductase, diaphorase/resazurin fluorescence, 60 min | inhibition, % at 10 µM | 70,000 tested, 0.18% active | AID 624101; in the data active = inhibition above about 34%; inconclusive = no clear call, values can overlap the other calls; inactive = below about 11%;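 note: 0% = DMSO and 100% = no enzyme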
Target sequence (O75874 whole entry R132H): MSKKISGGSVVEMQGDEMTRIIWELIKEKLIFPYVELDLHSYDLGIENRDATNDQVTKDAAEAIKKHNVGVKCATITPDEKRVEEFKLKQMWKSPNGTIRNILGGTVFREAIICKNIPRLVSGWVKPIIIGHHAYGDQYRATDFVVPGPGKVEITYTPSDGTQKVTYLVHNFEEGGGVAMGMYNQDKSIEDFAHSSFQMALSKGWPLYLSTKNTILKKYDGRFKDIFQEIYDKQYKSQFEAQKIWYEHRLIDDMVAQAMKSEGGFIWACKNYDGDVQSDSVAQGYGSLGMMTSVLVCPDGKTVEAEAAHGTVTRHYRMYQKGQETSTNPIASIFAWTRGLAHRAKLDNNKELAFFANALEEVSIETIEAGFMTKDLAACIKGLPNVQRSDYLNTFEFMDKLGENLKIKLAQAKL
T cruzi growth-2 = inhibitors of T. cruzi proliferation; shares compounds with T cruzi growth-1; T. cruzi beta-gal in NIH3T3, GalScreen luminescence, 90 h; inhibition, % at 8.35 µM; 5,600 tested, 72% active;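 active = mean replicate inhibition above about 95% and at least 55% of replicates individually reaching it, limit read from the data; inconclusive = only one of the two criteria is met; inactive = neither criterion is met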
T cruzi growth-3 = blocks T. cruzi growth in NIH3T3 host cells; shares compounds with T cruzi growth-1; T. cruzi beta-gal in NIH3T3, GalScreen luminescence, 90 h; inhibition, % at 2.09 µM; 5,600 tested, 21% active;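 active = mean inhibition above about 95%, with at least 55% of replicates also reaching it, limit read from the data; inconclusive = meets just one of the two conditions; inactive = meets neither condition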;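 note: plate controls were neutral control median for no effect and positive control median for full effect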
3T3 cytotox = cytotoxicity in mouse NIH/3T3 fibroblasts; shares compounds with T cruzi growth-1; NIH/3T3 viability, CellTiter-Glo ATP luminescence, 90 h; cytotoxicity (signal decrease), % at 8.35 µM; 5,600 tested, 14% active;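 active = mean signal decrease across replicates above about 35% based on untreated-well scatter, with enough replicates individually passing, limit read from the data; inconclusive = no rule stated though some were filed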;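 note: 0% = median of neutral control wells and 100% = median of positive control wells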
NIH3T3 tox 2 = cytotoxicity in mouse NIH/3T3 fibroblasts. inhibition, % at 24.9 µM. 5,600 tested, 56% active. shares compounds with T cruzi growth-1. AID 651744. NIH/3T3 viability, CellTiter-Glo ATP luminescence, 90 h;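 active = mean loss of cell viability signal at or above a set limit, and enough replicates individually reaching it; inconclusive = meets only the mean limit or only the replicate share; inactive = meets neither condition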;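 note: 0% = median of neutral control wells and 100% = median of positive control wells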
An asterisk follows results filed as active; u = inconclusive; x = no result shown; ! = not active in a repeat.

SMILES	Pf Dd2 inh	T cruzi growth-1	GASC1 inh	IDH1 R132H inh	T cruzi growth-2	T cruzi growth-3	3T3 cytotox	NIH3T3 tox 2
C[C@@H]1CN([C@H](C)CO)S(=O)(=O)c2ccc(-c3ccc(F)cc3)cc2O[C@H]1CN(C)C(=O)Nc1ccc(F)cc1	-45	114*	-1	x	106*	47	38*	74*
Cc1ccc(-c2ccc3c(c2)O[C@H](CN(C)C(=O)C2CCCCC2)[C@H](C)CN([C@@H](C)CO)S3(=O)=O)cc1	-25	118*	-2	-5	95	73	50*	106*
O=C(Nc1cccc(S(=O)(=O)N2CCOCC2)c1)Nc1cccc(Cl)c1Cl	x	x	x	-1	x	x	x	x
COc1cccc(S(=O)(=O)N(C)C[C@@H]2Oc3ncc(C#CCN(C)C)cc3C(=O)N([C@H](C)CO)C[C@H]2C)c1	-2	96*!	-1	x	u	84	13	17
COc1ccccc1S(=O)(=O)N(C)C[C@@H]1Oc2cc(C#CCC(C)C)ccc2S(=O)(=O)N([C@@H](C)CO)C[C@@H]1C	-87*	u	6	1	103*	107*	-3	56*
C[C@@H]1CN([C@@H](C)CO)C(=O)c2cc(C#CC3CCCC3)cnc2O[C@@H]1CN(C)S(=O)(=O)c1cccc(F)c1	-58	104*	-1	-4	96*	72	29	75*
COc1cccc(S(=O)(=O)N(C)C[C@@H]2Oc3ncc(C#Cc4ccc(F)cc4)cc3C(=O)N([C@H](C)CO)C[C@@H]2C)c1	-54	108*	-6	-4	103*	63	22	12
CN1c2ccc(-c3ccccc3F)cc2[C@H]2[C@H](CCN2S(=O)(=O)c2ccc(F)cc2)[C@H]1CO	11	102*	6	x	100*	55	25	72*
C[C@H](CO)N1C[C@H](C)[C@@H](CN(C)C(=O)Nc2ccc3c(c2)OCO3)Oc2cc(C#Cc3ccncc3)ccc2S1(=O)=O	-56	82	1	0	x	x	x	x
CN1C[C@H](O)COC[C@@H]2O[C@@H](CC(=O)N3CCN(c4ccccc4)CC3)CC[C@H]21	-32	u	0	x	102*	27	4	-6
CCS(=O)(=O)N1CC2(C1)CN(S(=O)(=O)c1ccc(C)cc1)[C@H](CO)c1[nH]c3cc(OC)ccc3c12	-40	x	0	x	x	x	x	x
CO[C@@H](CN(C)S(=O)(=O)c1ccc(Cl)cc1)[C@@H](C)CN([C@@H](C)CO)S(=O)(=O)c1cccc(Cl)c1	3	85	-2	0	x	x	x	x
C[C@@H]1CN([C@H](C)CO)S(=O)(=O)c2ccc(Br)cc2O[C@H]1CN(C)C(=O)Nc1ccc(F)cc1	14	12	0	x	x	x	x	x
N#C[C@H]1[C@@H](c2ccc(C#CC3CCCC3)cc2)[C@H](CO)N1S(=O)(=O)c1ccccc1	-46	88	-2	x	x	x	x	x
OC[C@H]1[C@@H](c2ccc(C#CC3CC3)cc2)[C@H]2CN(CCC(F)(F)F)CCCCN21	-18	90	x	x	x	x	x	x
C[C@@H]1CN([C@H](C)CO)S(=O)(=O)c2ccc(C3=CCCC3)cc2O[C@H]1CN(C)S(=O)(=O)c1ccc(F)cc1	-41	116*	0	x	107*	83	17	25*
O=C(C1CCCC1)N1CCCCN2[C@H](CO)[C@H](c3ccc(C#CC4(O)CCCC4)cc3)[C@@H]2C1	6	103*	x	x	99*	76	9	26
O=C(CSc1nnc(-c2ccccc2O)n1-c1ccccc1)Nc1ccc(Cl)c(C(=O)O)c1	x	x	x	0	x	x	x	x
O=C(C[C@H]1C[C@@H]2c3cc(NC(=O)c4cccnc4)ccc3O[C@@H]2[C@H](CO)O1)NCc1cccnc1	11	98*	-4	-1	15	-21	6	7
COCC(=O)N1CCCCN2[C@@H](CO)[C@@H](c3ccc(-c4ccc(OC)cc4)cc3)[C@@H]2C1	17	103*	0	x	83	77	-6	-4
COc1ccc(S(=O)(=O)N2C[C@@H](O)COC[C@H]3O[C@H](CC(=O)NCc4ccc(Cl)c(Cl)c4)CC[C@@H]32)cc1	-8	129*	0	x	92	22	-2	43*

Source: PubChem BioAssay (Broad Institute)
